Experimental data from different studies.
Target: Calcium/calmodulin-dependent protein kinase type 1D (CAMK1D, Homo sapiens, UniProt Q8IU85)

O=C1Nc2ccc(Cl)cc2C1=Cc1cc(Cl)c(O)c(Cl)c1
remaining signal (cell-free assay; 0.5 µM): 104%

CN(CCCC(F)(F)F)c1nccc(-c2cnn3ncccc23)n1
remaining binding (binding; 1 µM): 86%

CCCOc1ccc(OC)c(F)c1C(=O)c1ccc(C(=O)N[C@@H]2CNC[C@H]2NC(=O)c2ccc3[nH]ncc3c2)cc1
remaining activity (enzyme activity, inhibitor; 10 µM): 63%

Cc1ccc(Nc2nccc(N(C)c3ccc4c(C)n(C)nc4c3)n2)cc1S(N)(=O)=O
inhibition (enzyme activity, inhibitor; 0.3 µM): 18%

CN(C)C(=O)Cn1cc(-c2nc(C3(c4ccc(-c5cnc(N)nc5)cc4)CC3)no2)cn1
remaining binding (cell-free assay, competition with immobilised ligand; 1 µM): 100%

CN1CC(Oc2cnc(C#N)cc2-c2ccn3nc(NC(=O)C4CC4)cc3c2)C1
inhibition (enzyme activity, inhibitor; 1 µM): -2%

CC(=O)N1CCC(c2ccc(C(=O)NC3=NCCN3)cc2C(F)(F)F)CC1
remaining binding (cell-free assay, competition with immobilised ligand; 1 µM): 100%

CC(C)(C)c1nc(-c2cccc(NS(=O)(=O)c3c(F)cccc3F)c2F)c(-c2ccnc(N)n2)s1
remaining activity (enzyme activity, inhibitor, radiometric; 1 µM): 116%

Cc1sc(C(=O)NC2COC2)cc1-n1cc(NC(=O)Nc2c(F)cccc2Cl)cn1
remaining activity (enzyme activity, inhibitor; 10 µM): 105%

Nc1nc(Nc2ccc(S(N)(=O)=O)cc2)nn1C(=O)c1c(F)cccc1F
remaining signal (cell-free assay; 0.5 µM): 97.7%

CO[C@@H](C)c1c(Nc2ccc([C@@H](N(C)C(=O)C3CCS(=O)(=O)CC3)C(F)(F)F)cc2)cnc2cc(Cl)nn12
remaining binding (cell-free assay, competition with immobilised ligand; 1 µM): 100%

Cn1c2c(c3ccc(Cl)c(Cl)c31)C(C#N)C1(CCOCC1)NC2=O (stereo not shown)
ΔTm (thermal stability, DSF; 10 µM): -0.5 °C

CS(=O)(=O)c1cc(C2(NC(=O)c3cncc4c3cnn4-c3ccc(F)cc3)CC2)ccn1
remaining binding (cell-free assay, competition with immobilised ligand; 1 µM): 90%

Nc1ncnc2occ(-c3ccc(NC(=O)Nc4cc(C(F)(F)F)ccc4F)cc3)c12
remaining signal (cell-free assay, inhibitor; 20 µM): 2.8%

Cc1cc(NC(=O)c2cccc3cc(-c4cccc5[nH]nc(N)c45)ccc23)ccc1F
activity vs control (enzyme activity, inhibitor; 0.1 µM): 102%

Cn1c2c(Cl)c(Cl)ccc2c2cc[nH]c(=O)c21
ΔTm (thermal stability, DSF; 10 µM): 1 °C

Cc1c(C(=O)O)cc(-c2ccc(C3CCNCC3)cc2)c2ccc(-c3ccc(C(F)(F)F)cc3)cc12
remaining binding (cell-free assay, competition with immobilised ligand; 1 µM): 100%

CCN1CCC2(CC1)NC(=O)c1c(c3ccc(Cl)c(Cl)c3n1C)C2C#N (racemic)
ΔTm (thermal stability, DSF; 10 µM): -0.1 °C

COc1cc2ncnc(Nc3ccc(Oc4ccccc4)cc3C)c2cc1OC
inhibition (enzyme activity, inhibitor; 1 µM): 1%

Cn1c2c(Cl)c(Cl)ccc2c2cn[nH]c(=O)c21
ΔTm (thermal stability, DSF; 10 µM): -0.1 °C

Cc1ccc(NC(=O)c2ccc(C)c(C(F)(F)F)c2)cc1C#Cc1nn(C2CCC(O)CC2)c2ncnc(N)c12 (stereo not shown)
remaining signal (cell-free assay; 10 µM): 92%

Cc1cnc(NC2CCOCC2)nc1-n1cnc(C(=O)NC(CN)c2cc(F)cc(Cl)c2)c1 (stereo not shown)
remaining activity (enzyme activity, inhibitor, radiometric; 1 µM): 84%

C[S+]([O-])c1ccc(-c2nc(-c3ccncc3)c(-c3ccc(F)cc3)[nH]2)cc1 (stereo not shown)
remaining signal (cell-free assay; 0.5 µM): 105%

CCS(=O)(=O)c1cc2cc(C[C@@](O)(CC(C)(C)c3ccc(F)cc3C(N)=O)C(F)(F)F)[nH]c2cn1
remaining binding (cell-free assay, competition with immobilised ligand; 1 µM): 89%

CNC(=O)c1cc(Oc2ccc(NC(=O)Nc3ccc(Cl)c(C(F)(F)F)c3)cc2)ccn1
inhibition (enzyme activity, inhibitor; 10 µM): 22%

CC/C(=N\NC(=O)NCc1cccc(O)c1)c1ccc(O)c(C)c1O
inhibition (enzyme activity, inhibitor; 0.1 µM): -3.5%

CCCCNc1ncc2c(-c3ccc(F)cc3)nn(C[C@H]3CC[C@H](N)CC3)c2n1
inhibition (target engagement in cells, inhibitor, chemoproteomics; 20 mM): 5.9%

COc1cc(-c2cn(C3CCc4ccccc4N(CC(F)(F)F)C3=O)nn2)ccc1-n1ccc(C)n1 (stereo not shown)
remaining binding (cell-free assay, competition with immobilised ligand; 1 µM): 100%

O=C1c2ccccc2-c2n[nH]c3cccc1c23
activity vs control (enzyme activity, inhibitor; 0.5 µM): 91.9%

Cn1c2c(c3ccc(Cl)c(Cl)c31)C(C#N)C1(CCNCC1)NC2=O (racemic)
ΔTm (thermal stability, DSF; 10 µM): 1.2 °C

CNCc1ccccc1-c1csc([C@@H](C)Nc2nc(C)nc3cc(OC)c(OC)cc23)c1
remaining binding (cell-free assay, competition with immobilised ligand; 1 µM): 100%
